Reference: ChEMBL document CHEMBL1131599, “Synthesis of C3 heteroatom-substituted azetidinones that display potent cholesterol absorption inhibitory activity” (1998)

Legend:
[1] = Ability to inhibit liver cholesterol ester was determined in cholesterol fed hamsters; type: functional, Cricetulus griseus
Procedure, shortened: (§1)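 Cholesterol-fed hamsters were dosed orally for 7 days, with doses in mg/kg/day. The value is % inhibition at the stated dose, or an ED50 in mg/kg/day, with n = 4 animals per compound.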

[2] = Percent reduction of liver cholesterol ester levels after po administration of compound in cholesterol fed hamsters at a dose 1 mg/kg/day; type: functional, Cricetulus griseus; details: for inhibition in vivo at 1 mg/kg/day: Cricetulus griseus, Liver, po; procedure, shortened: as §1
[3] = Percent reduction of liver cholesterol ester levels after po administration of compound in cholesterol fed hamsters at a dose 10 mg/kg/day; type: functional; details: Cricetulus griseus; procedure, shortened: as §1
[4] = Percent reduction of liver cholesterol ester levels after po administration of compound in cholesterol fed hamsters at a dose 25 mg/kg/day; type: functional; details: Cricetulus griseus
Procedure, shortened: (§2)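 Cholesterol-fed hamsters received the compound orally once daily for 7 days, with dose expressed as mg/kg/day. Four animals per compound. Values are reported as % inhibition at the given dose, or as an ED50 in mg/kg/day.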

[5] = Percent reduction of Liver cholesterol ester levels after peroral administration in cholesterol fed hamsters; type: functional, Cricetulus griseus; procedure, shortened: as §1
[6] = Percent reduction of Liver cholesterol ester levels after peroral administration in cholesterol fed hamsters at a dose 10 mg/kg/day; type: functional; details: Cricetulus griseus, route oral; procedure, shortened: as §1
[7] = Percent reduction of liver cholesterol ester levels after po administration of compound in cholesterol fed hamsters.; type: functional, Cricetulus griseus; procedure, shortened: as §2
[8] = Percent reduction of liver cholesterol ester levels after po administration of compound in cholesterol fed hamsters at a dose 3 mg/kg/day; type: functional; details: Cricetulus griseus; procedure, shortened: as §1

In the case of COc1ccc([C@@H]2[C@@H]([S+]([O-])CCc3ccccc3)C(=O)N2c2ccccc2)cc1 (stereo in doubt; 27), the ED50 [1] is reported as 0.21 mg/kg/day and the Inhibition [2] is reported as 82%.
COc1ccc([C@@H]2[C@@H](SCCc3ccccc3)C(=O)N2c2ccccc2)cc1 showed an ED50 [1] of 0.13 mg/kg/day and an inhibition in vivo at 1 mg/kg/day [2] of 89%.
With COc1ccc([C@@H]2[C@@H](CCS(=O)(=O)c3ccccc3)C(=O)N2c2ccccc2)cc1 the inhibition in vivo at 10 mg/kg/day [3] was 23%.
O=C1[C@@H]([S+]([O-])CCc2ccccc2)[C@@H](c2ccc(O)cc2)N1c1ccc(F)cc1 (stereo in doubt; 38) showed an Inhibition [2] of 42%.
For COc1ccc([C@@H]2C(SCCc3ccccc3)C(=O)N2c2ccccc2)cc1 (stereo partly specified), the inhibition in vivo at 25 mg/kg/day [4] was 97%.
In the case of COc1ccc([C@@H]2[C@@H](CCCc3ccccc3)C(=O)N2c2ccc(OC)cc2)cc1 [SCH-48461], the ED50 [5] is reported as 2.2 mg/kg/day.
COc1ccc([C@@H]2[C@@H](CCC(O)c3ccccc3)C(=O)N2c2ccccc2)cc1 (stereo partly specified) showed an ED50 [5] of 0.9 mg/kg/day.
Work on COc1ccc([C@@H]2[C@H](SCCc3ccccc3)C(=O)N2c2ccccc2)cc1 yielded an inhibition in vivo at 10 mg/kg/day [3] of 31%.
O=C1[C@@H](SCCc2ccccc2)[C@@H](c2ccc(O)cc2)N1c1ccc(F)cc1 gave an inhibition in vivo at 1 mg/kg/day [2] of 0%.
With COc1ccc([C@@H]2[C@@H](CCSc3ccccc3)C(=O)N2c2ccccc2)cc1 the inhibition in vivo at 10 mg/kg/day [6] was 0%.
COc1ccc([C@@H]2[C@@H](P(=O)(CCc3ccccc3)OC)C(=O)N2c2ccccc2)cc1 (stereo partly specified) gave an Inhibition [7] of 0%.
COc1ccc([C@@H]2[C@@H](CCP(=O)(OC)c3ccccc3)C(=O)N2c2ccccc2)cc1 (stereo partly specified) gave an inhibition in vivo at 25 mg/kg/day [4] of 0%.
Work on O=C1[C@H]([S+]([O-])CCc2ccccc2)[C@@H](c2ccc(O)cc2)N1c1ccc(F)cc1 (stereo partly specified) yielded an inhibition in vivo at 1 mg/kg/day [2] of 82% and an inhibition in vivo at 10 mg/kg/day [3] of 56%.
For COc1ccc([C@@H]2[C@H](C(O)CCc3ccccc3)C(=O)N2c2ccccc2)cc1 (stereo partly specified), the ED50 [5] was 0.4 mg/kg/day.
O=C1[C@@H]([S+]([O-])CCc2ccccc2)[C@@H](c2ccc(O)cc2)N1c1ccc(F)cc1 (stereo in doubt; 37) showed an inhibition in vivo at 1 mg/kg/day [2] of 40%.
In the case of COc1ccc([C@@H]2[C@@H](P(=O)(O)CCc3ccccc3)C(=O)N2c2ccccc2)cc1, the inhibition in vivo at 25 mg/kg/day [4] is reported as 0%.
In the case of O=C1[C@H](SCCc2ccccc2)[C@@H](c2ccc(O)cc2)N1c1ccc(F)cc1, the inhibition in vivo at 1 mg/kg/day [2] is reported as 83%.
For COc1ccc([C@@H]2C(S(=O)(=O)CCc3ccccc3)C(=O)N2c2ccccc2)cc1 (stereo partly specified), the inhibition in vivo at 25 mg/kg/day [4] was 54%.
COc1ccc([C@@H]2[C@@H]([S+]([O-])CCc3ccccc3)C(=O)N2c2ccccc2)cc1 (stereo in doubt; 26) showed an ED50 [1] of 0.9 mg/kg/day and an Inhibition [2] of 58%.
In the case of COc1ccc([C@@H]2[C@@H](CCP(=O)(O)c3ccccc3)C(=O)N2c2ccccc2)cc1, the inhibition in vivo at 25 mg/kg/day [4] is reported as 0%.
For COc1ccc([C@@H]2C([S+]([O-])CCc3ccccc3)C(=O)N2c2ccccc2)cc1 (stereo partly specified), the ED50 [1] was 0.59 mg/kg/day and the inhibition in vivo at 25 mg/kg/day [4] was 97%.
For COc1ccc([C@@H]2[C@@H](CC[S+]([O-])c3ccccc3)C(=O)N2c2ccccc2)cc1 (stereo partly specified), the inhibition in vivo at 10 mg/kg/day [3] was 21%.
COc1ccc([C@H]2C(SCCc3ccccc3)C(=O)N2c2ccccc2)cc1 (stereo partly specified) showed an inhibition in vivo at 10 mg/kg/day [3] of -31%.
Compound COc1ccc([C@@H]2[C@H]([S+]([O-])CCc3ccccc3)C(=O)N2c2ccccc2)cc1 (stereo partly specified) has an ED50 [1] of 0.58 mg/kg/day, an inhibition in vivo at 1 mg/kg/day [2] of 58% and an inhibition in vivo at 3 mg/kg/day [8] of 78%.
